The text below walks through data of ChEMBL document CHEMBL5331127, “Discovery of ARD-2051 as a Potent and Orally Efficacious Proteolysis Targeting Chimera (PROTAC) Degrader of Androgen Receptor for the Treatment of Advanced Prostate Cancer” (J Med Chem, 2023).

SMILES strings stand for the structures.

For series [1], the target named is T1, Androgen receptor (Homo sapiens, UniProt P10275).
T1 sequence (P10275 whole entry): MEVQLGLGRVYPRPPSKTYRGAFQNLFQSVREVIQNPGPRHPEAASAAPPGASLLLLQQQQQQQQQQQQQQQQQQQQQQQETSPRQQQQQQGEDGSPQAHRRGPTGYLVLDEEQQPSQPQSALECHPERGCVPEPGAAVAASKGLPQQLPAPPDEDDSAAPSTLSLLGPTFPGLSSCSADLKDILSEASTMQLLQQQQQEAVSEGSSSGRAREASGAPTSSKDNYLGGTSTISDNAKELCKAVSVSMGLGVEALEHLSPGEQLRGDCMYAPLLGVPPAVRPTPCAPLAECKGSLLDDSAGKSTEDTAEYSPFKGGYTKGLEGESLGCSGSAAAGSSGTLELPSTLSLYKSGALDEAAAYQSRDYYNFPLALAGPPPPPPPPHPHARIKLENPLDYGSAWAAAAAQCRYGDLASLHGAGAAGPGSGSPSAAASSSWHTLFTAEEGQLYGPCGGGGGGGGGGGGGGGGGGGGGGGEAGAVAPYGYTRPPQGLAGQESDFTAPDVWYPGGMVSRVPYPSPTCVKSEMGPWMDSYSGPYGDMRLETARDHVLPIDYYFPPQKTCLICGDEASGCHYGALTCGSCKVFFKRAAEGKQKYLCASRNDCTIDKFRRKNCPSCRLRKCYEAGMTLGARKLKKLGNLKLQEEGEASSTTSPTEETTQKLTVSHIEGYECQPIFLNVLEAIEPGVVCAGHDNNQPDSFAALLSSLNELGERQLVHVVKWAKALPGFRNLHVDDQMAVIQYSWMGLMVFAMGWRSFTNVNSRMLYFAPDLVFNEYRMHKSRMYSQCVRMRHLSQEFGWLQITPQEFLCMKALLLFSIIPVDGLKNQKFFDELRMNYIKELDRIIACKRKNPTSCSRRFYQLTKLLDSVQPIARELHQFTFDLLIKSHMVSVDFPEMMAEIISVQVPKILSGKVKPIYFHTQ
Description: Displacement of Fluormone AL Green from androgen receptor LBD (unknown origin) incubated for 4 hrs by fluorescence polarization assay.

In series [2] the test system is VCaP. Description: Growth inhibition in human VCaP cells incubated for 4 days by WST-8 assay relative to control. The series is classed as functional. The following applies: time 4 day. The method, boiled down:
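VCaP prostate cancer cells (ATCC) were maintained in DMEM with Glutamax plus 10% fetal bovine serum at 37 °C, humidified 5% CO2. They were exposed to compound for 4 days, and viability was then read by WST-8 colorimetric assay following the kit instructions.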

A short description of series [3]: Drug concentration in ICR mouse plasma at 10 mg/kg, po measured after 1 hr. It is filed as ADME, organism-based. The method, boiled down:
(§1)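 Mice given a single 10 mg/kg dose by oral gavage, 3 mice per time point. Plasma drug levels measured at 1, 3, 6 and 24 h; mean ± SD reported.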

Series [4] is described as follows: Drug concentration in ICR mouse plasma at 10 mg/kg, po measured after 3 hrs. The series is classed as ADME, organism-based. The method, boiled down: as §1
A short description of series [5]: Drug concentration in ICR mouse plasma at 10 mg/kg, po measured after 24 hrs. It is filed as ADME, organism-based. The method, boiled down:
as §1

Series [6] in a line: Drug concentration in ICR mouse plasma at 10 mg/kg, po measured after 6 hrs. The series is classed as ADME, organism-based. The method, boiled down:
as §1

Series [7] deals with LNCaP. Description: Growth inhibition in human LNCaP cells incubated for 4 days by WST-8 assay relative to control. It is filed as functional. To be noted: time 4 day. The method, boiled down: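 LNCaP cells grown in RPMI 1640 with 10% FBS, treated for 4 days. Viability read by WST-8 assay.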
Series [8] has as its target T2, Androgen receptor (Homo sapiens) (UniProt P10275).
T2 sequence (whole entry): T1 sequence (P10275 whole entry)
Description: Displacement of Fluormone AL Green from androgen receptor LBD (unknown origin) at 1 uM incubated for 4 hrs by fluorescence polarization assay relative to control.

Series [9] deals with T2, Androgen receptor (Homo sapiens). Description: Induction of androgen receptor degradation in human VCaP cells at 0.01 uM after 24 hrs by Western blotting analysis relative to control. The series is classed as cell-based. The method, boiled down: (§2)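 VCaP cells treated for 24 h at 10, 100 or 1000 nM. AR protein measured by Western blotting.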
Series [10] has the same target. Briefly: Induction of androgen receptor degradation in human VCaP cells at 1 uM after 24 hrs by Western blotting analysis relative to control. It is filed as cell-based. The method, boiled down:
as §2

The target is the same in series [11]. Description: Induction of androgen receptor degradation in human VCaP cells at 0.1 uM after 24 hrs by Western blotting analysis relative to control. The series is classed as cell-based. The method, boiled down:
as §2

Turning to `CN1CCN(C(=O)c2ccc(N3CCC4(CC3)CCN(c3ccc(C#N)c(Cl)c3)C4)cc2)CC1`, in [1], the IC50 was determined as 0.078 µM.
`N#Cc1ccc(O[C@H]2CC[C@H](NC(=O)c3ccc(N4CCC(CN5CCN(c6cc7c(cc6F)C(=O)N(C6CCC(=O)NC6=O)C7=O)CC5)CC4)nn3)CC2)cc1Cl` (some centres undefined) [BAVDEGALUTAMIDE]: the Imax stood at 88% in [2] and 90% in [7]. Further, the concentration at 1 h in [3] was 55 ng/mL. In addition, the concentration at 3 h in series [4] is 124 ng/mL. For the same compound, the concentration at 24 h in series [5] came to 70 ng/mL. For the same compound, the concentration at 6 h in series [6] is 110 ng/mL.
For `N#Cc1ccc(N2CCC3(CCN(C(=O)c4ccccc4)CC3)C2)cc1Cl`, the IC50 in series [1] was found to be 1.7 µM.
In [8], `N#Cc1ccc(N2CCC3(CCN(c4ccccc4)CC3)C2)cc1Cl` returned an inhibition of 30%. The compound further had an IC50 in series [1] of over 1 µM.
In the case of `C[C@H]1CC2(CCN(c3ccc(C(=O)N4CCN(C5CN(c6ccc7c(c6)C(=O)N(C6CCC(=O)NC6=O)C7=O)C5)CC4)cc3)CC2)CN1c1cnc(C#N)c(C(F)(F)F)c1` (some centres undefined), the Activity in series [9] was over 90%; in series [10] it was over 95%; in series [11], over 95%. Further, in [3], the concentration at 1 h was determined as 571 ng/mL. The concentration at 3 h in series [4] stood at 678 ng/mL. In series [6], the concentration at 6 h came to 451 ng/mL.
Take `C[C@H]1CC2(CCN(c3ccc(C(=O)N4CCN(C5CN(c6ccc7c(c6)C(=O)N(C6CCC(=O)NC6=O)C7=O)C5)CC4)cc3)CC2)CN1c1ccc(C#N)c(C(F)(F)F)c1` (some centres undefined): the Activity in series [9] is over 90%; in series [10], over 95%; in [11] it was over 95%. The same compound had a concentration at 1 h in [3] of 31 ng/mL. In series [4], this compound registered a concentration at 3 h of 56 ng/mL. Moreover, the concentration at 6 h in series [6] amounted to 29 ng/mL.
Regarding `C[C@H]1CC2(CCN(c3ccc(C(=O)N4CCN(C5CN(c6ccc7c(c6)C(=O)N(C6CCC(=O)NC6=O)C7=O)C5)CC4)cc3)CC2)CN1c1ccc(C#N)c(F)c1` (some centres undefined), the Activity was over 90% in series [9], over 95% in series [10] and over 95% in [11]. Further, the concentration at 1 h in series [3] was 134 ng/mL. For the same compound, the concentration at 3 h in series [4] stood at 146 ng/mL. This compound had a concentration at 6 h in series [6] of 91 ng/mL.
`CN1CCN(c2ccc(C(=O)N3CCC4(CC3)CCN(c3ccc(C#N)c(Cl)c3)C4)cc2)CC1` registered an IC50 in series [1] of 0.8 µM.
